Laboratory results reported in ChEMBL document CHEMBL3091455, “Dimethylaminopyridine derivatives of lupane triterpenoids cause mitochondrial disruption and induce the permeability transition” (Bioorg Med Chem, 2013).
Activity calls are given as the source filed them. The calls are words filed in the database; no cut-off is given here.

Legend:
Rattus norvegicus [1] = organism: Rattus norvegicus; assay: Effect on electron transport protein complex 2 in Wistar-Han rat liver mitochondria using succinate as substrate assessed as mitochondrial transmembrane electric potential at 3 ug/mg relative to control
Rattus norvegicus [2] = organism: Rattus norvegicus; assay: Effect on electron transport protein complex 1 in Wistar-Han rat liver mitochondria using glutamate/malate as substrate assessed as mitochondrial transmembrane electric potential at 6 ug/mg relative to control
Rattus norvegicus [3] = organism: Rattus norvegicus; assay: Effect on electron transport protein complex 1 in Wistar-Han rat liver mitochondria using glutamate/malate as substrate assessed as phosphorylative lag phase at 6 ug/mg relative to control
Summary of the method: (§1)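 Membrane potential recorded by TPP⁺ electrode, 1 mg rat liver mitochondria, 30 °C, pH 7.2 sucrose/KCl medium with 3 μM TPP⁺. Compound (3 or 6 µg/mg protein) given 1 min before glutamate/malate (5/2.5 mM) or succinate (5 mM) + 3 µM rotenone. Lag phase follows the ADP pulse (125 nmol/mg protein).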

Rattus norvegicus [4] = organism: Rattus norvegicus; assay: Effect on electron transport protein complex 2 in Wistar-Han rat liver mitochondria using succinate as substrate assessed as ADP-induced depolarization at 6 ug/mg relative to control
Rattus norvegicus [5] = organism: Rattus norvegicus; assay: Increase of calcium-induced mitochondrial permeability transition in Wistar-Han rat liver mitochondria assessed as mitochondrial transmembrane electric potential after 2 mins; assay type: functional
Summary of the method: (§2)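 TPP⁺ electrode, 30 °C, 1 mg rat liver mitochondria in 1 ml 200 mM sucrose, 10 mM Tris-MOPS pH 7.2, 10 µM EGTA, 1 mM KH₂PO₄, 3 µM rotenone, 3 µM TPP⁺. Compound incubated with mitochondria 2 min (legend), then 5 mM succinate. Calcium 30–60 nmol pulses, depending on preparation. Controls: 1 µM cyclosporin A pre-incubated; FCCP.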

Rattus norvegicus [6] = organism: Rattus norvegicus; assay: Effect on electron transport protein complex 1 in Wistar-Han rat liver mitochondria using glutamate/malate as substrate assessed as ADP-induced depolarization at 6 ug/mg relative to control
Rattus norvegicus [7] = organism: Rattus norvegicus; assay: Effect on electron transport protein complex 2 in Wistar-Han rat liver mitochondria using succinate as substrate assessed as ADP-induced depolarization at 3 ug/mg relative to control
Rattus norvegicus [8] = organism: Rattus norvegicus; assay: Effect on electron transport protein complex 2 in Wistar-Han rat liver mitochondria using succinate as substrate assessed as mitochondrial transmembrane electric potential at 6 ug/mg relative to control
Rattus norvegicus [9] = organism: Rattus norvegicus; assay: Effect on electron transport protein complex 1 in Wistar-Han rat liver mitochondria using glutamate/malate as substrate assessed as ADP-induced depolarization at 3 ug/mg relative to control
Rattus norvegicus [10] = organism: Rattus norvegicus; assay: Inhibition of electron transport protein complex 1/2 in Wistar-Han rat liver mitochondria using glutamate/malate and succinate as substrate assessed as increase of state 3 and 4 mitochondrial oxygen consumption at 3 to 6 ug/mg
Summary of the method: (§3)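 Compound (3 or 6 µg/mg protein) preincubated 1 min, then 10 mM glutamate/5 mM malate or 5 mM succinate + 3 µM rotenone. ADP 187.5 nmol/mg protein; oligomycin 1 µg; FCCP 1 µM. RCR = state 3/state 4; ADP/O per Chance and Williams. Expressed as % control, means ± SEM, three preparations.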

Rattus norvegicus [11] = organism: Rattus norvegicus; assay: Inhibition of electron transport protein complex 1/2 in Wistar-Han rat liver mitochondria using glutamate/malate and succinate as substrate assessed as decrease of ADP/O ratio at 3 to 6 ug/mg; summary of the method: as §3
Rattus norvegicus [12] = organism: Rattus norvegicus; assay: Effect on electron transport protein complex 2 in Wistar-Han rat liver mitochondria using succinate as substrate assessed as phosphorylative lag phase at 6 ug/mg relative to control; summary of the method: as §1
Rattus norvegicus [13] = organism: Rattus norvegicus; assay: Effect on electron transport protein complex 1 in Wistar-Han rat liver mitochondria using glutamate/malate as substrate assessed as phosphorylative lag phase at 3 ug/mg relative to control; summary of the method: as §1
Rattus norvegicus [14] = organism: Rattus norvegicus; assay: Effect on electron transport protein complex 1 in Wistar-Han rat liver mitochondria using glutamate/malate as substrate assessed as mitochondrial transmembrane electric potential at 3 ug/mg relative to control
Rattus norvegicus [15] = organism: Rattus norvegicus; assay: Effect on electron transport protein complex 2 in Wistar-Han rat liver mitochondria using succinate as substrate assessed as phosphorylative lag phase at 3 ug/mg relative to control; summary of the method: as §1
Rattus norvegicus [16] = organism: Rattus norvegicus; assay: Effect on calcium-induced mitochondrial swelling in Wistar-Han rat liver mitochondria assessed as mitochondrial transmembrane electric potential after 2 mins; assay type: functional; summary of the method: as §2
BJ = assay: Induction of mitochondrial depolarization in human BJ cells at 1 ug/ml after 48 hrs by MitoTracker Red staining; assay type: cell-based
Summary of the method: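 BJ normal human fibroblasts grown as monolayers in DMEM with 10% FBS, 37 °C, 5% CO2. Seeded on glass coverslips, attached 24 h, then exposed to compound (1 µg/ml) for 48 h. MitoTracker Red CMXRos (7.3 nM) added 30 min before end at 37 °C in dark. Methanol-fixed at -20 °C overnight, imaged by epifluorescence (63× objective). Three independent experiments.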

MCF7 = assay: Induction of mitochondrial depolarization in human estrogen-sensitive MCF7 cells at 1 ug/ml after 48 hrs by MitoTracker Red staining; assay type: functional, cell-based
Summary of the method: (§4)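 Cells grown in DMEM with 10% FBS at 37 °C, 5% CO₂, seeded on coverslips, attached 24 h. Then 1 µg/ml compound for 48 h. MitoTracker Red CMXRos 7.3 nM added for the final 30 min. Cells fixed in cold methanol at −20 °C overnight and imaged by epifluorescence with a 63× objective. Three independent experiments.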

Hs-578T = assay: Induction of mitochondrial depolarization in human estrogen-insensitive Hs578T cells at 1 ug/ml after 48 hrs by MitoTracker Red staining; assay type: functional, cell-based; summary of the method: as §4
Rattus norvegicus [17] = organism: Rattus norvegicus; assay: Inhibition of electron transport protein complex 1/2 in Wistar-Han rat liver mitochondria using glutamate/malate and succinate as substrate assessed as decrease of respiratory control ratio at 6 ug/mg; summary of the method: as §3
Rattus norvegicus [18] = organism: Rattus norvegicus; assay: Inhibition of electron transport protein complex 1/2 in Wistar-Han rat liver mitochondria using glutamate/malate and succinate as substrate assessed as increase of passive flux of protons through mitochondrial inner membrane at 3 to 6 ug/mg
Rattus norvegicus [19] = organism: Rattus norvegicus; assay: Inhibition of electron transport protein complex 1/2 in Wistar-Han rat liver mitochondria using glutamate/malate and succinate as substrate assessed as decrease of FCCP-induced respiration at 3 to 6 ug/mg; summary of the method: as §3

| Activity (Rattus norvegicus [1]) [mV] | Activity (Rattus norvegicus [4]) [%] | Activity (Rattus norvegicus [7]) [%] | Activity (Rattus norvegicus [8]) [mV] | Activity (Rattus norvegicus [12]) [%] | Activity (Rattus norvegicus [15]) [%] | Structure (SMILES) | Activity (Rattus norvegicus [2]) [mV] | Activity (Rattus norvegicus [3]) [%] | Activity (Rattus norvegicus [5]) | Activity (Rattus norvegicus [6]) [%] | Activity (Rattus norvegicus [9]) [%] | inhibition (Rattus norvegicus [10]) | Activity (Rattus norvegicus [13]) [%] | Activity (Rattus norvegicus [14]) [mV] | Activity (Rattus norvegicus [16]) | Activity (BJ) | Activity (MCF7) | Activity (Hs-578T) | inhibition (Rattus norvegicus [17]) | further results |
| --- | --- | --- | --- | --- | --- | --- | --- | --- | --- | --- | --- | --- | --- | --- | --- | --- | --- | --- | --- | --- |
| 226 | 27.8 | 28.5 | 224 | 42 | 39 | C=C(C)[C@@H]1CC[C@]2(COC(=O)C[n+]3ccc(N(C)C)cc3)CC[C@]3(C)[C@H](CC[C@@H]4[C@@]5(C)CC[C@H](O)C(C)(C)[C@@H]5CC[C@]43C)[C@@H]12 | 225 | 31 | Active | 22.6 | 22.5 | Active | 28.8 | 225 | inactive |  |  |  |  | inhibition (Rattus norvegicus [11]): Active |
| 232 | 27.8 | 30.3 | 228 | 45.5 | 36 | C=C(C[n+]1ccc(N(C)C)cc1)[C@@H]1CC[C@]2(COC(=O)C[n+]3ccc(N(C)C)cc3)CC[C@]3(C)[C@H](CC[C@@H]4[C@@]5(C)CC[C@H](OC(=O)C[n+]6ccc(N(C)C)cc6)C(C)(C)[C@@H]5CC[C@]43C)[C@@H]12.[Br-].[Br-].[Br-] | 226 | 46.5 | Active | 14.6 | 18.5 | inactive | 42.8 | 225 | inactive | Toxic | Active | Active | Active |  |
| 228 | 13.8 | 22.4 | 228 | 57 | 40.3 | C=C(C[n+]1ccc(N(C)C)cc1)[C@@H]1CC[C@]2(C(=O)O)CC[C@]3(C)[C@H](CC[C@@H]4[C@@]5(C)CC[C@H](O)C(C)(C)[C@@H]5CC[C@]43C)[C@@H]12.[Br-] | 229 | 63.3 |  | 13.5 | 19.5 | inactive | 51 | 229 |  | Non-toxic | inactive | inactive | Active |  |

| Structure (SMILES) | Activity (Rattus norvegicus [1]) [mV] | Activity (Rattus norvegicus [4]) [%] | Activity (Rattus norvegicus [7]) [%] | Activity (Rattus norvegicus [8]) [mV] | Activity (Rattus norvegicus [12]) [%] | Activity (Rattus norvegicus [15]) [%] | Activity (Rattus norvegicus [2]) [mV] | Activity (Rattus norvegicus [3]) [%] | Activity (Rattus norvegicus [5]) | Activity (Rattus norvegicus [6]) [%] | Activity (Rattus norvegicus [9]) [%] | inhibition (Rattus norvegicus [10]) | Activity (Rattus norvegicus [13]) [%] | Activity (Rattus norvegicus [14]) [mV] | Activity (Rattus norvegicus [16]) | Activity (BJ) | Activity (MCF7) | Activity (Hs-578T) | inhibition (Rattus norvegicus [17]) | further results |
| --- | --- | --- | --- | --- | --- | --- | --- | --- | --- | --- | --- | --- | --- | --- | --- | --- | --- | --- | --- | --- |
| C=C(C)[C@@H]1CC[C@]2(CO)CC[C@]3(C)[C@H](CC[C@@H]4[C@@]5(C)CC[C@H](OC(=O)C[n+]6ccc(N(C)C)cc6)C(C)(C)[C@@H]5CC[C@]43C)[C@@H]12.[Cl-] | 232 | 29.9 | 36.2 | 228 | 53 | 38 | 222 | 45 | Active | 23.5 | 26.5 | inactive | 27.8 | 222 | inactive | Toxic | Active | Active |  |  |
| C=C(C)[C@@H]1CC[C@]2(COC(=O)C[n+]3ccc(N(C)C)cc3)CC[C@]3(C)[C@H](CC[C@@H]4[C@@]5(C)CC[C@H](OC(=O)C[n+]6ccc(N(C)C)cc6)C(C)(C)[C@@H]5CC[C@]43C)[C@@H]12.[Br-].[Br-] | 232 | 27.7 | 30.6 | 229 | 40 | 38.3 | 225 | 46 | Active | 20.3 | 23.4 |  | 36.8 | 225 | inactive | Toxic | Active | Active |  | inhibition (Rattus norvegicus [18]): Active; inhibition (Rattus norvegicus [19]): Active |
